Test results: ChEMBL document CHEMBL1141655, “Structure-activity relationships of Bak derived peptides: affinity and specificity modulations by amino acid replacement” (Eur J Med Chem, 2008)
pEC50: −log10 of the molar value.

Key:
Bcl-2-like protein 1 = Bcl-2-like protein 1 (Homo sapiens, UniProt Q07817); test: Binding affinity to recombinant Bcl-XL expressed in Escherichia coli BL21 by fluorescence polarization assay
[1] = target: Apoptosis regulator Bcl-2 (Homo sapiens, UniProt P10415); test: Binding affinity to recombinant Bcl-2 expressed in Escherichia coli BL21 by fluorescence polarization assay
Outline: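 GST-Bcl-2 lacking C-terminal 21 residues, glutathione-resin purified, dialysed into 20 mM phosphate pH 7.4, 1 mM EDTA, 50 mM NaCl. Competition FP: fluorescein N-terminal Bak BH3 probe 15 nM, protein 1 µM, peptide final 10^-9 to 10^-4 M with 0.05% pluronic acid; 30 min room temperature; ex 485/em 535 nm, mP. EC50 from sigmoidal dose-response, n = 2, triplicate.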

[2] = Selectivity ratio of EC50 for recombinant Bcl-2 to EC50 for recombinant Bcl-XL

Bcl-2-like protein 1, sequence (Q07817 whole entry): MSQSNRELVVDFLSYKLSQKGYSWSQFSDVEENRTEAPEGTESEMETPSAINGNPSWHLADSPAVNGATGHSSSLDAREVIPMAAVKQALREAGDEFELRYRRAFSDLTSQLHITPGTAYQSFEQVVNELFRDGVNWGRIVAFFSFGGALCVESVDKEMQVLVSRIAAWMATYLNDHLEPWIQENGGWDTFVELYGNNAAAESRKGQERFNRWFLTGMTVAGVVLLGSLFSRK
Apoptosis regulator Bcl-2, sequence (P10415 whole entry): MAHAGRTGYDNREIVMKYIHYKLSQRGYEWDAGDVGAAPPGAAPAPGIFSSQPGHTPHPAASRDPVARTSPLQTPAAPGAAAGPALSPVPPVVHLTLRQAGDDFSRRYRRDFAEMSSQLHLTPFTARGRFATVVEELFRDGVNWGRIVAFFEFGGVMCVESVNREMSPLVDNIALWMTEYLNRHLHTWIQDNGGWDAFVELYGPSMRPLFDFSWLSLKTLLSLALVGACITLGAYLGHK

## CC[C@H](C)[C@H](NC(=O)[C@H](C)NC(=O)[C@H](CC(C)C)NC(=O)[C@H](CCC(N)=O)NC(=O)[C@H](CCCNC(=N)N)NC(=O)CNC(=O)[C@@H](NC(=O)[C@H](CCC(N)=O)NC(=O)CN)C(C)C)C(=O)N[C@@H](Cc1c[nH]c2ccccc12)C(=O)NCC(=O)N[C@@H](CC(=O)O)C(=O)N[C@@H](CC(=O)O)C(=O)N[C@H](C(=O)N[C@@H](CC(N)=O)C(=O)N[C@@H](CCCNC(=N)N)C(=O)O)[C@@H](C)CC
Bcl-2-like protein 1
  pEC50: 6.43
[1]
  pEC50: 5.55
[2]
  Ratio EC50: 7

## CC[C@H](C)[C@H](NC(=O)[C@H](C)NC(=O)[C@H](CC(C)C)NC(=O)[C@H](CCC(N)=O)NC(=O)[C@H](CCCNC(=N)N)NC(=O)CNC(=O)[C@H](Cc1ccc2ccccc2c1)NC(=O)[C@H](CCC(N)=O)NC(=O)CN)C(=O)N[C@H](C(=O)NCC(=O)N[C@@H](CC(=O)O)C(=O)N[C@@H](CC(=O)O)C(=O)N[C@H](C(=O)N[C@@H](CC(N)=O)C(=O)N[C@@H](CCCNC(=N)N)C(=O)O)[C@@H](C)CC)[C@@H](C)CC
Bcl-2-like protein 1
  pEC50: 6.46
[1]
  pEC50: 5.21
[2]
  Ratio EC50: 17

## CC[C@H](C)[C@H](NC(=O)[C@H](C)NC(=O)[C@H](Cc1ccc2ccccc2c1)NC(=O)[C@H](CCC(N)=O)NC(=O)[C@H](CCCNC(=N)N)NC(=O)CNC(=O)[C@@H](NC(=O)[C@H](CCC(N)=O)NC(=O)CN)C(C)C)C(=O)N[C@H](C(=O)NCC(=O)N[C@@H](CC(=O)O)C(=O)N[C@@H](CC(=O)O)C(=O)N[C@H](C(=O)N[C@@H](CC(N)=O)C(=O)N[C@@H](CCCNC(=N)N)C(=O)O)[C@@H](C)CC)[C@@H](C)CC
Bcl-2-like protein 1
  pEC50: 6.90
[1]
  pEC50: 4.77
[2]
  Ratio EC50: 133

## CC[C@H](C)[C@H](NC(=O)[C@H](C)NC(=O)[C@H](CC(C)C)NC(=O)[C@H](CCC(N)=O)NC(=O)[C@H](CCCNC(=N)N)NC(=O)CNC(=O)[C@@H](NC(=O)[C@H](CCC(N)=O)NC(=O)CN)C(C)C)C(=O)N[C@H](C(=O)NCC(=O)N[C@@H](CC(=O)O)C(=O)N[C@@H](CC(=O)O)C(=O)N[C@@H](Cc1ccc(Cl)cc1)C(=O)N[C@@H](CC(N)=O)C(=O)N[C@@H](CCCNC(=N)N)C(=O)O)[C@@H](C)CC
Bcl-2-like protein 1
  pEC50: 7.42
[1]
  pEC50: 5.95
[2]
  Ratio EC50: 30

## CC[C@H](C)[C@H](NC(=O)[C@H](C)NC(=O)[C@H](CC(C)C)NC(=O)[C@H](CCC(N)=O)NC(=O)[C@H](CCCN=C(N)N)NC(=O)CNC(=O)[C@@H](NC(=O)[C@H](CCC(N)=O)NC(=O)CN)C(C)C)C(=O)N[C@@H](Cc1ccc(-c2ccccc2)cc1)C(=O)NCC(=O)N[C@@H](CC(=O)O)C(=O)N[C@@H](CC(=O)O)C(=O)N[C@H](C(=O)N[C@@H](CC(N)=O)C(=O)N[C@@H](CCCN=C(N)N)C(=O)O)[C@@H](C)CC
Bcl-2-like protein 1
  pEC50: 5.90
[1]
  pEC50: 4.68

## CC[C@H](C)[C@H](NC(=O)[C@H](C)NC(=O)[C@H](CC(C)C)NC(=O)[C@H](CCC(N)=O)NC(=O)[C@H](CCCNC(=N)N)NC(=O)CNC(=O)[C@@H](NC(=O)[C@H](CCC(N)=O)NC(=O)CN)C(C)C)C(=O)N[C@H](C(=O)NCC(=O)N[C@@H](CC(=O)O)C(=O)N[C@@H](CC(=O)O)C(=O)N[C@@H](Cc1ccc([N+](=O)[O-])cc1)C(=O)N[C@@H](CC(N)=O)C(=O)N[C@@H](CCCNC(=N)N)C(=O)O)[C@@H](C)CC
Bcl-2-like protein 1
  pEC50: 6.23
[1]
  pEC50: 5.10
[2]
  Ratio EC50: 13
